Laboratory results taken from article PMC9619409 (Journal of Medicinal Chemistry, 2022).
Values after ≈ are worked out from the molar mass of the structure shown. “Also recorded” adds a separate entry of the source. Values belong to the compound of their own block, whether it stands above or below them.

Legend:
[1] = Cleavage/stability in P. aeruginosa PA14 culture filtrate without plasma; assay type: in vitro ADME, Pseudomonas aeruginosa; settings: up to 24 h
P. aeruginosa PA14 = test: Antibiotic susceptibility; assay type: cell-based, Pseudomonas aeruginosa
Summary of the method: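 PA14 from LB agar (37 °C overnight) dispersed in MHB II to OD600 0.08–0.13, diluted 1:100 (final 5 × 10⁵ cfu/mL). Serial dilutions in PBS/20% DMSO (1 mM–1.9 μM before dilution) diluted ~1:20 into matrix at −3 h (sealed, 37 °C) or −10 min (room temperature).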

[2] = assay type: in vitro ADME; settings: human blood plasma + PA14 culture supernatant, 37 °C, up to 3 h
Summary of the method: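 PA14 grown overnight in LB at 37 °C, 180 rpm. Culture centrifuged and supernatant 0.22 μm-filtered, then mixed 1:9 with pooled LiHep human plasma. Test compound (1 mM stock, PBS pH 7.4/20% DMSO) diluted 1:20 into matrix on ice and incubated at 37 °C, 500 rpm. Samples taken at 0, 30, 60, 120 and 180 min, quenched with ice-cold MeCN containing diphenhydramine internal standard, centrifuged, then analysed by HPLC-MS.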

[3] = assay type: in vitro ADME; settings: human blood plasma spiked with fresh growth medium, within 3 h
[4] = Microsomal stability assay, mouse; assay type: in vitro ADME; settings: mouse liver microsomes
Summary of the method: (§1)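 Mouse or human liver microsomes thawed slowly on ice, then combined with test compound (from a 100 μM solution; final level not given) and 100 mM phosphate buffer. Pre-incubated 5 min at 37 °C in a water bath. Intrinsic clearance reported as μL/min/mg protein.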

[5] = Microsomal stability assay, human; assay type: in vitro ADME; settings: human liver microsomes
Summary of the method: as §1

A549 cells [6] = test: Cell accumulation assay; assay type: cell-based, human; settings: for compound 2 found in cells after lysis (intracellular cleavage of prodrug): A549 cells treated with prodrug
A549 cells [7] = settings: cytotoxicity versus antimicrobial activity
[8] = Matrix 3: 10% P. aeruginosa culture supernatant in PBS, pre-incubation < 10 min

Compound: Leu-Ala-Ciprofloxacin Conjugate [Compound 19]
- release of antibiotic cargo from dipeptide conjugate [1]: only slowly released their antibiotic cargo

Compound: CC(C)C[C@H](NC(=O)CNC(=O)[C@H](C)NC(=O)c1ccc(S[C@@H]2O[C@H](CO)[C@H](O)[C@H](O)[C@H]2O)cc1)C(=O)N[C@@H](C)C(=O)N[C@H]1CCN(c2cc3c(cc2F)c(=O)c(C(=O)O)cn3C2CC2)C1 [Compound 36, LecA-Targeted Aminopyrrolidine-fluoroquinolone Prodrug]
- MIC (P. aeruginosa PA14; Matrix 3: 10% P. aeruginosa culture supernatant in PBS, pre-incubation 3 h): 0.195 to 3.13 µM
- MIC (P. aeruginosa PA14; [8]): 0.78 to 3.13 µM
- release of native antibiotic cargo [2]: efficiently released
- release of antibiotic cargo (stability control) [3]: no significant release of the antibiotic cargo was observed
- half-life at 1 h, 100 µM [4]: 1.67 h
- microsomal CLint at 1 h, 100 µM [4]: 14 µL/min/mg
- half-life at 1 h, 100 µM [5]: 1.55 h
- microsomal CLint at 1 h, 1 µM [5]: 15 µL/min/mg
- fold decreased ability to permeate into human cells versus 2 (A549 cells [6]; A549 cells): up to 100 fold
- compound 2 found in cells after lysis (intracellular cleavage of prodrug) (A549 cells [6]): not detected
- intracellular concentration (A549 cells [6]; A549 cells, 10 μg/mL, after 15, 30, and 60 min): 55 to 130 ng/mL
- selectivity index (A549 cells [7]): greater than 20

Compound: CC(C)C[C@H](NC(=O)CNC(=O)[C@H](C)NC(=O)c1ccc(S(=O)(=O)NC[C@H]2O[C@@H](C)[C@@H](O)[C@@H](O)[C@@H]2O)cc1)C(=O)N[C@@H](C)C(=O)N[C@H]1CCN(c2cc3c(cc2F)c(=O)c(C(=O)O)cn3C2CC2)C1 [Compound 37, LecB-Targeted Aminopyrrolidine-FQ-Prodrug]
- release of native antibiotic cargo [2]: efficiently released
- release of antibiotic cargo (stability control) [3]: no significant release of the antibiotic cargo was observed
- half-life at 1 h, 100 µM [4]: 3.6 h
- microsomal CLint at 1 h, 1 µM [4]: 6.4 µL/min/mg
- half-life at 1 h, 100 µM [5]: 2.97 h
- microsomal CLint at 1 h, 100 µM [5]: 7.8 µL/min/mg
- fold decreased ability to permeate into human cells versus 2 (A549 cells [6]; A549 cells): up to 100 fold
- compound 2 found in cells after lysis (intracellular cleavage of prodrug) (A549 cells [6]): not detected

Compound: CC(C)C[C@H](NC(=O)CNC(=O)[C@H](C)NC(=O)c1ccc(S[C@@H]2O[C@H](CO)[C@H](O)[C@H](O)[C@H]2O)cc1)C(=O)N[C@@H](C)C(=O)NC[C@@H]1CCN(c2cc3c(cc2F)c(=O)c(C(=O)O)cn3C2CC2)C1 [Compound 48, LecA-Targeted Aminomethylpyrrolidine-FQ-Prodrug]
- release of native antibiotic cargo [2]: efficiently released
- release of antibiotic cargo (stability control) [3]: no significant release of the antibiotic cargo was observed

- MIC (P. aeruginosa PA14; Pseudomonas aeruginosa, PA14, Matrix 1: PBS, pre-incubation 3 h): 0.125 to 0.25 µM (≈ 0.0414 to 0.0828 µg/mL)
Compound: O=C(O)c1cn(C2CC2)c2cc(N3CCNCC3)c(F)cc2c1=O [Compound 1, Ciprofloxacin, reference compound]

Compound: CC(C)C[C@H](NC(=O)CNC(=O)[C@H](C)NC(=O)c1ccc(S(=O)(=O)NC[C@H]2O[C@@H](C)[C@@H](O)[C@@H](O)[C@@H]2O)cc1)C(=O)N[C@@H](C)C(=O)NC[C@@H]1CCN(c2cc3c(cc2F)c(=O)c(C(=O)O)cn3C2CC2)C1 [Compound 49, LecB-Targeted Aminomethylpyrrolidine-FQ-Prodrug]
- MIC (P. aeruginosa PA14; [8]): 3.13 to 6.25 µM
- release of native antibiotic cargo [2]: efficiently released
- release of antibiotic cargo (stability control) [3]: no significant release of the antibiotic cargo was observed

Compound: CC(C)C[C@H](N)C(=O)N[C@@H](C)C(=O)N[C@H]1CCN(c2cc3c(cc2F)c(=O)c(C(=O)O)cn3C2CC2)C1 [Compound 35, 7-((S)-3-((S)-2-((S)-2-Amino-4-methylpentanamido)propanamido)pyrrolidin-1-yl)-1-cyclopropyl-6-fluoro-4-oxo-1,4-dihydroquinoline-3-carboxylic Acid]
- release of antibiotic cargo from dipeptide conjugate [1]: only slowly released their antibiotic cargo

Compound: CC(C)C[C@H](NC(=O)CNC(=O)[C@H](C)NC(=O)c1ccc(S[C@@H]2O[C@H](CO)[C@H](O)[C@H](O)[C@H]2O)cc1)C(=O)N[C@@H](C)C(=O)N1CCN(c2cc3c(cc2F)c(=O)c(C(=O)O)cn3C2CC2)CC1 [Compound 24, LecA-targeted ciprofloxacin-prodrug]
- release of native antibiotic cargo [2]: not fully metabolized to release their native antibiotic cargo; also recorded: not completely processed to release free ciprofloxacin
- release of antibiotic cargo (stability control) [3]: no significant release of the antibiotic cargo was observed

Compound: CC(C)C[C@H](NC(=O)CNC(=O)[C@H](C)NC(=O)c1ccc(S(=O)(=O)NC[C@H]2O[C@@H](C)[C@@H](O)[C@@H](O)[C@@H]2O)cc1)C(=O)N[C@@H](C)C(=O)N1CCN(c2cc3c(cc2F)c(=O)c(C(=O)O)cn3C2CC2)CC1 [Compound 25, LecB-Targeted Ciprofloxacin-Prodrug]
- release of native antibiotic cargo [2]: not fully metabolized to release their native antibiotic cargo; also recorded: not completely processed to release free ciprofloxacin
- release of antibiotic cargo (stability control) [3]: no significant release of the antibiotic cargo was observed
